Measured values from ChEMBL document CHEMBL3853310, “Daphnane Diterpenes from Daphne genkwa Activate Nurr1 and Have a Neuroprotective Effect in an Animal Model of Parkinson's Disease” (J Nat Prod, 2016).
Calls of active or inactive are those of the source. The rule behind the calls is not given here.

Key:
SH-SY5Y [1] = experiment: Neuroprotective activity against 6-OHDA-induced cell death in human SH-SY5Y cells assessed as decrease in cleaved caspase-3 level at 6 uM by Western blot method; type: functional, cell-based
Summary of the method: (§1)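 SH-SY5Y cells exposed to 6-OHDA in serum-free N-2 medium ± compound at 6 µM. Lysates in Triton/Tris/NaCl/PMSF, SDS-PAGE, PVDF blot, HRP secondary, ECL detection of cleaved caspase-3 and cytosolic cytochrome c. Actin and SOD-1 used as loading controls.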

[2] = target: Nuclear receptor subfamily 4 group A member 2 (Mus musculus) (UniProt Q06219); experiment: Activation of mouse Nurr1 transfected in human SK-N-BE(2)C cells by luciferase reporter gene assay; type: cell-based
Sequence of Nuclear receptor subfamily 4 group A member 2 (Mus musculus) (Q06219 whole entry, the tested form may be a part): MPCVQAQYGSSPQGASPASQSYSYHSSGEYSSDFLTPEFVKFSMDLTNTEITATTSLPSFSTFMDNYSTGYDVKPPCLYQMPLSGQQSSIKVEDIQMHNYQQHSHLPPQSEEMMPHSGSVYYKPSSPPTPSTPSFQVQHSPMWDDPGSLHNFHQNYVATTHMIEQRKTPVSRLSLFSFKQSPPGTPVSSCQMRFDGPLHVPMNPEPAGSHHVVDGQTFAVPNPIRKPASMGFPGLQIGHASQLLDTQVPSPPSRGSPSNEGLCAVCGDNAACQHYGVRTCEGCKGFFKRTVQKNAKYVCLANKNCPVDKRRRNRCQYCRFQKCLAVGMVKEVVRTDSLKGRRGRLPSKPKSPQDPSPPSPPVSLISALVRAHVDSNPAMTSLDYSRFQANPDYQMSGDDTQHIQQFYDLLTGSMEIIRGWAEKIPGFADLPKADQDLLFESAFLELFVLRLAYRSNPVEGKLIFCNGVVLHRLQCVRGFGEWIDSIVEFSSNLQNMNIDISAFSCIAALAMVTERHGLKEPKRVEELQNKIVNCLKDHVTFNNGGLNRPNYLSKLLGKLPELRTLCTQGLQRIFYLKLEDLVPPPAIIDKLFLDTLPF
Summary of the method: (§2)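 SK-N-BE(2)C neuroblastoma cells plated 1.5 × 10^5/well a day before, transfected with pTH2600LUC (2.6 kb rat TH promoter), pCMV Nurr1-myc, pZeoSV-Nurr1(LBD), p8xGAL-Luc and pRSV-β-gal control (0.5 µg DNA/well total). Test agent added 6 h post-transfection in DMEM with 1% charcoal-stripped serum, incubated overnight. Firefly luciferase read, normalized to β-galactosidase.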

[3] = target: Nuclear receptor subfamily 4 group A member 2 (Mus musculus) (UniProt Q06219); experiment: Activation of mouse Nurr1 transfected in human SK-N-BE(2)C cells at 0.3 uM by luciferase reporter gene assay relative to control; type: cell-based; summary of the method: as §2
[4] = Cytotoxicity against human SK-N-BE(2)C cells up to 30 uM; type: toxicity, cell-based
SH-SY5Y [5] = experiment: Neuroprotective activity against 6-OHDA-induced cell death in human SH-SY5Y cells assessed as increase in cell viability at 6.25 uM by MTT reduction assay; type: functional, cell-based
Summary of the method: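 SH-SY5Y cells grown 2 days on poly-D-lysine in DMEM with 10% horse serum and 5% FBS, then switched to serum-free N-2 medium containing 6-OHDA ± compound. Viability by MTT (1 mg/mL final, 1 h), formazan solubilized 24 h in Triton/HCl/isopropanol, absorbance 570 nm. ANOVA with Tukey–Kramer, n = 4.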

[6] = Cytotoxicity against human SH-SY5Y cells assessed as decrease in cell viability at higher concentrations by MTT reduction assay; type: toxicity, cell-based
SH-SY5Y [7] = experiment: Neuroprotective activity against 6-OHDA-induced cell death in human SH-SY5Y cells assessed as decrease in release of mitochondrial cytochrome c into cytosolic fraction at 6 uM by Western blot method; type: functional, cell-based; summary of the method: as §1
BV-2 [8] = experiment: Antiinflammatory activity in mouse BV2 cells assessed as downregulation of LPS-induced IL-1beta mRNA expression at 3 uM by qRT-PCR method; type: functional, cell-based
Summary of the method: (§3)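 BV-2 mouse microglia (DMEM, 10% heat-inactivated FBS, 2 mM glutamine) in six-well plates at 1.0 × 10^5 cells/well, given LPS with or without compound at 37 °C. RNA extracted. IL-1β and IL-6 mRNA measured by SYBR Green real-time PCR on cDNA from 50 ng DNase-treated RNA. ANOVA with Tukey–Kramer, n = 4.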

BV-2 [9] = experiment: Antiinflammatory activity in mouse BV2 cells assessed as downregulation of LPS-induced IL-6 mRNA expression at 3 uM by qRT-PCR method; type: functional, cell-based; summary of the method: as §3
BV-2 [10] = experiment: Antiinflammatory activity in mouse BV2 cells assessed as downregulation of LPS-induced IL-1beta level at 3 uM by Western blot method; type: functional, cell-based
BV-2 [11] = experiment: Antiinflammatory activity in mouse BV2 cells assessed as downregulation of LPS-induced IL-6 level at 3 uM by Western blot method; type: functional, cell-based
Rattus norvegicus [12] = experiment: Neuroprotective activity in 6-OHDA-lesioned Sprague-Dawley rat model of parkinson disease assessed as decrease in d-amphetamine-induced ipsilateral rotations at 0.5 mg/kg/day, ip administered for 2 weeks measured on day 14 and 42 post 6-OHDA lesion induction relative to vehicle-treated control; type: functional, organism-based
Summary of the method: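 Sprague-Dawley rats (140–160 g), desipramine 25 mg/kg ip 30 min before surgery, under Zoletil anesthesia. 6-OHDA 8 µL of 2.5 µg/µL injected into left striatum. Compound in saline with 0.25% ethanol or vehicle given ip daily for 2 weeks (n = 10 vs 14). d-Amphetamine 5 mg/kg. Ipsilateral turns counted for 30 min starting 30 min after dosing, at weeks 2 and 6. Student's t-test.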

Rattus norvegicus [13] = experiment: Neuroprotective activity in 6-OHDA-lesioned Sprague-Dawley rat model of parkinson disease assessed as decrease in loss of tyrosine hydroxylase-positive immunoreactive neuronal cell levels in ipsilateral side of substantia nigra pars compacta by measuring cell levels in intact contralateral side at 0.5 mg/kg/day, ip administered for 2 weeks measured on day 43 post 6-OHDA lesion induction by immunohistochemical analysis (reference value: 24.62 +/- 3.48%); type: functional; design: scale not given: the % may be the effect or the level left
Summary of the method: (§4)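 Same unilateral striatal 6-OHDA rat model with 2-week daily ip dosing (vehicle 0.25% ethanol). Perfused with 4% PFA on day 43. 40 µm coronal sections stained by DAB for TH (SNc, AP −4.8 to −5.5) or Iba-1 (striatum, AP +1.0 to +0.6). Cells counted in three sections per animal. TH expressed as % of contralateral side. Student's t-test, n = 10–14.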

Rattus norvegicus [14] = experiment: Antiinflammatory activity in 6-OHDA-lesioned Sprague-Dawley rat model of parkinson disease assessed as decrease in Iba-1 positive cell levels in striatum at 0.5 mg/kg/day, ip administered for 2 weeks measured on day 43 post 6-OHDA lesion induction by immunohistochemical analysis relative to vehicle-treated control; type: functional, organism-based; summary of the method: as §4

SMILES	Activity (SH-SY5Y [1])	Activity [2]	fold change (FC) [3]	Activity [4]	Activity (SH-SY5Y [5])	Activity [6]	Activity (SH-SY5Y [7])	Activity (BV-2 [8])	Activity (BV-2 [9])	Activity (BV-2 [10])	Activity (BV-2 [11])	Activity (Rattus norvegicus [12])	Activity (Rattus norvegicus [13]) [%]	Activity (Rattus norvegicus [14])
C=C(C)[C@]12C[C@@H](C)[C@@]34OC(c5ccccc5)(O[C@@H]1[C@@H]3[C@@H]1O[C@]1(CO)[C@@H](O)[C@@]1(O)[C@H]4C[C@H](C)[C@@H]1OC(=O)c1ccccc1)O2	Active	Dose-dependent effect	3	Non-Toxic	Active	Toxic	Active	Active	Active	Active	Active	–	–	–
C=C(C)[C@@]12OC3(/C=C/C=C/CCCCC)O[C@@H]1[C@@H]1[C@@H]4O[C@]4(CO)[C@@H](O)[C@]4(O)C(=O)C(C)=C[C@H]4[C@@]1(O3)[C@H](C)[C@H]2OC(=O)c1ccccc1	Active	Dose-dependent effect	3.5	Non-Toxic	Active	Toxic	Active	Active	Active	Active	Active	Active	40.28	Active
